Screening data deposited in PubChem BioAssay by The Scripps Research Institute Molecular Screening Center.
VIM-2 inhibitor – inhibitors of Pseudomonas aeruginosa VIM-2 metallo-beta-lactamase; actives 0.89% (n = 290,000); inhibition, % at 5.6 µM; purified VIM-2, nitrocefin hydrolysis, epi-absorbance fluorescence;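 active = inhibition above the mean of all tested compounds plus 3 SD, cutoff set per screening run, cut at about 7.5% in these data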;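 also: red hydrolysis product quenches plate fluorescence so inhibitors raise well fluorescence; 0% = enzyme with DMSO and 100% = DMSO without enzyme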
IMP-1 inhibitor – blocks Pseudomonas aeruginosa IMP-1 metallo-beta-lactamase; AID 1556; purified IMP-1, nitrocefin hydrolysis, epi-absorbance fluorescence; actives 0.45% (n = 290,000); inhibition, % at 5.6 µM;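 active = inhibition above the mean plus 3 SD of all compounds in the same screening run, cut at about 4.5% in these data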;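 also: 0% = IMP-1 with DMSO and 100% = DMSO wells lacking enzyme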
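Assay system: purified IMP-1; Quantity: IMP-1 0.2 nM before substrate addition; Medium: HEPES buffer pH 7.1 with ZnSO4 and Brij 35; Incubation: 15 min enzyme–compound preincubation, then 25 min nitrocefin reaction, 25 °C; Signal: fluorescence quenching readout, ex 480/em 530 nm; Controls: DMSO with and without IMP-1; Repeats: singlicate testing.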
FID counter – fluorescent intercalator displacement, NS3 helicase counter-screen; DNA fluorescent intercalator displacement, fluorescence; inhibition, % at 7.9 µM; actives 0.17% (n = 290,000); AID 1845; in the data active = inhibition above about 37%;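 also: 0% = vehicle and 100% = reference compound; higher means more ethidium bromide displaced from hairpin DNA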
HCV NS3 hel inh – inhibitors of Hepatitis C virus NS3 helicase | NS3 helicase DNA unwinding, Cy5 molecular beacon fluorescence | inhibition, % at 10.9 µM | actives 0.56% (n = 290,000) | AID 1800;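 active = inhibition above the mean of all tested compounds plus 3 SD, set per campaign, cut at about 35% in these data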;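 also: 0% = DMSO wells and 100% = thioflavine S control wells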
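Assay system: hepatitis C virus NS3 helicase domain fragment enzyme. Also added: annealed dual-labelled DNA beacon duplex, ATP-started. Timing: 1 h reaction at 25 °C, ATP-initiated. Technique: Cy5 fluorescence at 0 and 60 min, beacon hairpin quenching. Evaluation: % inhibition of unwinding. Replication: one well per compound.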
* hit, by the source's call. Shown are actives, neighbours in structure and some others; about 1.9% of the full set was active somewhere.

`O=C(O)c1ccc2cccnc2n1` gave VIM-2 inhibitor -1, IMP-1 inhibitor -1, FID counter 2 and HCV NS3 hel inh -22.
Screening CN(CCC#N)c1ccc(/C=C(\C#N)c2ccccn2)cc1 returned VIM-2 inhibitor 3, IMP-1 inhibitor 25*, FID counter 11 and HCV NS3 hel inh -1.
Screening Cc1ccc2nc(Nc3ccc(F)cc3)c3nncn3c2c1 returned VIM-2 inhibitor 1, IMP-1 inhibitor 7.6*, FID counter -12 and HCV NS3 hel inh -18.
O=C(CCN1C(=O)/C(=C\C=C\c2ccccc2)SC1=S)Nc1ccc(C(=O)O)cc1 was read as VIM-2 inhibitor -1, IMP-1 inhibitor 8.4*, FID counter -3 and HCV NS3 hel inh 3.
Oc1ccc(Br)cc1-c1n[nH]c(=S)n1Cc1ccccc1 was read as VIM-2 inhibitor -3, IMP-1 inhibitor -3, FID counter -15 and HCV NS3 hel inh 17.
For Cc1cc(=S)nc(-c2ccccn2)[nH]1 the results were VIM-2 inhibitor 11*, IMP-1 inhibitor -1, FID counter -13 and HCV NS3 hel inh 5.
COc1ccc(-c2ccc3nnc(SCC(N)=O)n3n2)cc1 was read as VIM-2 inhibitor 0, IMP-1 inhibitor -3, FID counter -14 and HCV NS3 hel inh 0.
`Cc1ccccc1C(=O)OCc1nnc(-c2ccc(Cl)cc2)o1` gave VIM-2 inhibitor -3, IMP-1 inhibitor -2, FID counter -10 and HCV NS3 hel inh -6.
Screening O=C(Nc1ccccc1N1CCN(C(=O)c2ccccc2)CC1)c1ccc(Br)o1 returned VIM-2 inhibitor -3, IMP-1 inhibitor 5.9*, FID counter -53 and HCV NS3 hel inh -8.
Screening CSc1cccc(CN2CCCC(CNC(=O)c3ccc(F)cc3)C2)c1 (configuration not stated) returned VIM-2 inhibitor -1, IMP-1 inhibitor -2, FID counter 4 and HCV NS3 hel inh -12.
Screening O=C(NC12CC3CC(CC(C3)C1)C2)OCCNC1CCCCC1 returned VIM-2 inhibitor 0, IMP-1 inhibitor 4.5*, FID counter 25 and HCV NS3 hel inh -5.
COc1ccc(CCNC(=O)c2cc3c(=O)n(C)c4ccccc4c3n2C)cc1OC was read as VIM-2 inhibitor -1, IMP-1 inhibitor -3, FID counter -7 and HCV NS3 hel inh 21.
For OC(C#CCN1CCCC1)(c1ccccc1)c1cccnc1 (configuration not stated) the results were VIM-2 inhibitor 2, IMP-1 inhibitor 1, FID counter 5 and HCV NS3 hel inh -5.
CCOC(=O)c1sc(N2C(=O)C(O)=C(C(=O)c3ccco3)C2c2cccc(Cl)c2)nc1C (configuration not stated) was read as VIM-2 inhibitor 1, IMP-1 inhibitor -1, FID counter -42 and HCV NS3 hel inh 2.
For COC(=O)c1ccc(N(C(=O)c2ccco2)C(C(=O)NC2CCCC2)c2ccco2)cc1 (configuration not stated) the results were VIM-2 inhibitor 3, IMP-1 inhibitor 4.5*, FID counter -32 and HCV NS3 hel inh -3.
For O=C(CSc1cccc2cccnc12)OCC(=O)c1ccc(Br)cc1 the results were VIM-2 inhibitor 0, IMP-1 inhibitor 5.3*, FID counter -4 and HCV NS3 hel inh 4.
Screening C=CCn1c(SCCN2CCCC2)nc2c([nH]c3ccccc32)c1=O returned VIM-2 inhibitor 10*, IMP-1 inhibitor 0, FID counter 11 and HCV NS3 hel inh 4.
`Cc1ccc(S(=O)(=O)N2CCN(CC(=O)Nc3ccc(N4CCOCC4)cc3)CC2)cc1C` gave VIM-2 inhibitor -3, IMP-1 inhibitor -2, FID counter -33 and HCV NS3 hel inh -3.
`CCOC(=O)N1CCC(c2cc(=O)n3[nH]c(C)c(-c4ccc(F)cc4)c3n2)CC1` gave VIM-2 inhibitor -3, IMP-1 inhibitor -3, FID counter -38 and HCV NS3 hel inh 6.
`Cc1cc(N2CCN(c3ccccn3)CC2)n2c(nc3ccccc32)c1C#N` gave VIM-2 inhibitor 1, IMP-1 inhibitor -3, FID counter 2 and HCV NS3 hel inh 3.
For O=C(Cn1c(-c2ccccn2)nc2ccccc21)N/N=C/c1cccnc1 the results were VIM-2 inhibitor -1, IMP-1 inhibitor -2, FID counter -19 and HCV NS3 hel inh 18.
For COC(=O)Nc1ccc2c(c1)N(C(=O)CCN1CCN3CCCC3C1)c1ccccc1S2 (configuration not stated) the results were VIM-2 inhibitor -2, IMP-1 inhibitor -3, FID counter 39* and HCV NS3 hel inh -52.
Screening O=C(NCCO)c1cccc2c1C(=O)c1ccccc1-2 returned VIM-2 inhibitor 7.9*, IMP-1 inhibitor -2, FID counter -2 and HCV NS3 hel inh 2.
For Cc1ccccc1COC(=O)c1nn(-c2ccccc2)nc1N the results were VIM-2 inhibitor -2, IMP-1 inhibitor -2, FID counter -16 and HCV NS3 hel inh -17.
COc1cc2nc(N3CCN(c4cc(C)ccc4C)CC3)nc(N)c2cc1OC was read as VIM-2 inhibitor -2, IMP-1 inhibitor -1, FID counter 22 and HCV NS3 hel inh -112.
`Nc1nc(N)nc(-c2ccccn2)n1` gave VIM-2 inhibitor -2, IMP-1 inhibitor -10, FID counter -7 and HCV NS3 hel inh 0.
Screening COc1cc(-c2noc(C3CCCN(C(=O)c4c(F)cccc4F)C3)n2)cc(OC)c1OC (configuration not stated) returned VIM-2 inhibitor -1, IMP-1 inhibitor -1, FID counter -29 and HCV NS3 hel inh -12.
`O=C(CSc1nnc(-c2ccco2)c(-c2ccco2)n1)Nc1ccccc1` gave VIM-2 inhibitor -2, IMP-1 inhibitor 1, FID counter -9 and HCV NS3 hel inh 24.
CC(C(=O)NN)c1ccc([N+](=O)[O-])cc1 (configuration not stated) was read as VIM-2 inhibitor -2, IMP-1 inhibitor -3, FID counter 0 and HCV NS3 hel inh -1.
O=C(O)c1ccccc1C(=O)NCCc1c(C(=O)O)[nH]c2ccc(Cl)cc12 was read as VIM-2 inhibitor 10*, IMP-1 inhibitor -3, FID counter 2 and HCV NS3 hel inh -16.
`CCOC(=O)Cc1cnc(NC(=O)CSc2nc3ncnc(N)c3[nH]2)s1` gave VIM-2 inhibitor 0, IMP-1 inhibitor -3, FID counter -4 and HCV NS3 hel inh 3.
Screening C=CCN(C(=O)CCc1ccccc1OC)c1nc(-c2ccc(S(C)(=O)=O)cc2)cs1 returned VIM-2 inhibitor 1, IMP-1 inhibitor 4.6*, FID counter -19 and HCV NS3 hel inh 12.
`COc1cc(N)ccc1NC(=O)c1cc2ccccc2o1` gave VIM-2 inhibitor 2, IMP-1 inhibitor 7.5*, FID counter 0 and HCV NS3 hel inh -1.
`CCOc1ccc2[nH]c(C)c(CN3CCN(CC)CC3)c(=O)c2c1` gave VIM-2 inhibitor -2, IMP-1 inhibitor 5.2*, FID counter 9 and HCV NS3 hel inh -1.
COCC(C)n1c(SCC(=O)NC(=O)Nc2ccc3c(c2)OCCO3)nc2ccccc2c1=O (configuration not stated) was read as VIM-2 inhibitor -1, IMP-1 inhibitor 5.5*, FID counter -9 and HCV NS3 hel inh -13.
